Measurements pooled from the literature.
Compare with care: the assays were run in different laboratories. Converted amounts (≈) assume the structure as drawn.

Structure (SMILES)	organism	assay	system	conditions	quantity	value
O=C(O)Cc1ccccc1Oc1ccc(-c2noc(-c3ccc(O)cc3)n2)cc1	Enterococcus faecium	microbial growth, broth dilution	–	24 h	MIC	> 32 µg/mL
CN(c1ccc(NC(=O)Nc2c(Cl)cccc2Cl)cc1)c1ccnc(Nc2cccc(CS(C)(=O)=O)c2)n1	Trypanosoma brucei	parasite growth	–	–	EC50	7940 nM
O=C(O)c1cccc(-n2c(/C=C/c3ccc(C#CCO)cc3)nc3ccccc3c2=O)c1	Enterococcus faecium	microbial growth, broth dilution	NCTC7171	–	MIC	> 128 µg/mL
Cl.NCc1ccccc1Oc1ccc(-c2noc(-c3ccc(O)cc3)n2)cc1	Enterococcus faecium	microbial growth, broth dilution	–	24 h	MIC	8 µg/mL
O=C(O)c1cn(C2CC2)c2cc(N3CCNCC3)c(F)cc2c1=O	Mycobacterium intracellulare	microbial killing	ATCC23068	–	MBC	3 µM (≈ 0.994 µg/mL)
CNC(=O)c1cc(Oc2ccc(NC(=O)Nc3ccc(Cl)c(C(F)(F)F)c3)cc2)ccn1	Plasmodium berghei	parasite growth, luciferase	human	liver stage	IC50	1400 nM
Cl.NCCc1ccc(Oc2ccc(-c3noc(-c4ccc(O)cc4)n3)cc2)cc1	Enterococcus faecium	microbial growth, broth dilution	–	24 h	MIC	4 µg/mL
CC1=C(C(=O)Nc2ccc3[nH]ncc3c2)C(c2ccc(Cl)c(Cl)c2)CC(=O)N1 (centres unmarked)	Trypanosoma brucei	parasite growth	–	–	EC50	25100 nM
CC(=O)Oc1ccc(-n2c(/C=C/c3ccc([N+](=O)[O-])cc3)nc3ccccc3c2=O)cc1	Enterococcus faecium	microbial growth, broth dilution	NCTC7171	–	MIC	32 µg/mL (≈ 74.9 µM)
C/C(=C\c1ccc(O)cc1)C(=O)Nc1ccc(C(=O)N[C@@H](CC(N)=O)C(=O)Nc2ccc(C(=O)Nc3ccc(C(=O)Nc4ccc(C(=O)O)cc4)c(O)c3OC(C)C)cc2)cc1	Citrobacter freundii	microbial growth	DSM30039	–	MIC	0.125 µg/mL (≈ 0.148 µM)
Cl.Oc1ccc(-c2nc(-c3ccc(Oc4ccc5c(c4)CNCC5)cc3)no2)cc1	Enterococcus faecium	microbial growth, broth dilution	–	24 h	MIC	4 µg/mL
COC(=O)CCNC(=O)c1cccc(-n2c(/C=C/c3ccc(C#N)cc3)nc3ccccc3c2=O)c1	Enterococcus faecium	microbial growth, broth dilution	NCTC7171	–	MIC	> 128 µg/mL
C#CCCCCCCCCCCCC(O)CC(O)CO (centres unmarked)	Mycobacterium intracellulare	microbial growth, resazurin	ATCC23068	–	IC50	> 200 µg/mL
CC(C)=Cc1cccc2c1C(=NNc1ccc(S(N)(=O)=O)cc1)C(=O)N2	Trypanosoma brucei	parasite growth	–	–	EC50	31.6 nM
O=C(O)CCc1ccccc1Oc1ccc(-c2noc(-c3ccc(O)cc3)n2)cc1	Enterococcus faecium	microbial growth, broth dilution	–	24 h	MIC	> 32 µg/mL
O=C(O)c1ccc(-c2c[nH]c3ncc(-c4ccccc4)cc23)cc1C1CCCC1	Plasmodium berghei	parasite growth, luciferase	human	liver stage	IC50	1200 nM
O=C(O)Cc1ccc(Oc2ccc(-c3noc(-c4ccc(O)cc4)n3)cc2)cc1	Enterococcus faecium	microbial growth, broth dilution	–	24 h	MIC	> 32 µg/mL
COC(=O)c1ccc2c(c1)C(=Cc1cc(Br)c(O)c(Br)c1)C(=O)N2	Plasmodium berghei	parasite growth, luciferase	human	liver stage	IC50	6700 nM
O=C(Nc1ccccc1-c1ccc(F)c(F)c1)c1nccnc1C(F)(F)F	Monilinia fructicola	microbial growth	–	–	EC50	0.11 µg/mL
CC(C)Oc1c(NC(=O)c2ccc(NC(=O)c3ccc(NC(=O)[C@H](CC(N)=O)NC(=O)c4ccc(NC(=O)c5ccc(C#N)s5)cc4)cc3)c(OC(C)C)c2O)ccc(C(=O)O)c1O	Citrobacter freundii	microbial growth	DSM30039	–	MIC	0.5 µg/mL (≈ 0.561 µM)
COc1cc2c(cc1Nc1nc(Nc3cccc(F)c3C(N)=O)c3cc[nH]c3n1)N(C(=O)CN1CCN(C(C)C)CC1)CC2	Trypanosoma brucei	parasite growth	–	–	EC50	200 nM

Structure (SMILES)	organism	assay	system	conditions	quantity	value
O=C(O)CCc1cccc(Oc2ccc(-c3noc(-c4ccc(O)cc4)n3)cc2)c1	Enterococcus faecium	microbial growth, broth dilution	–	24 h	MIC	> 32 µg/mL
C#CCCCCCCCCC=CCC(O)CC(O)CO (centres unmarked)	Mycobacterium intracellulare	microbial growth, resazurin	ATCC23068	–	IC50	> 200 µg/mL
CC(=O)Nc1ccc(-c2nc(-c3ccc(Oc4ccccc4)cc3)no2)cc1	Enterococcus faecium	microbial growth, broth dilution	–	24 h	MIC	> 32 µg/mL
CC(=O)Oc1cccc(-n2c(/C=C/c3ccc([N+](=O)[O-])cc3)nc3ccccc3c2=O)c1	Enterococcus faecium	microbial growth, broth dilution	NCTC7171	–	MIC	64 µg/mL (≈ 150 µM)
COc1ccc(-c2nn3ncccc3c2-c2ccnc(Nc3ccc4c(c3)OCCO4)n2)cc1	Plasmodium berghei	parasite growth, luciferase	human	liver stage	IC50	3500 nM
C[C@@H](Oc1cc(-n2cnc3ccc(OCC4CCN(C)CC4)cc32)sc1C(N)=O)c1ccccc1C(F)(F)F	Trypanosoma brucei	parasite growth	–	–	EC50	15.8 nM
C=CCCCCCCCCCCCC(O)CC(O)CO (centres unmarked)	Candida albicans	microbial growth, broth dilution	ATCC90028	–	IC50	> 200 µg/mL
Cl.Oc1cccc2c1[nH]c1c(C3=CC4(O)CC/C=C\CCCCN5CCC3C3(CC6/C=C\CCCCN6C43)C5)nccc12 (single isomer, unassigned; (+))	Mycobacterium intracellulare	microbial growth, resazurin	ATCC23068	–	IC50	0.22 µg/mL
N#Cc1ccc(/C=C/c2nc3ccccc3c(=O)n2-c2cccc(C(=O)NCCC(=O)O)c2)cc1	Enterococcus faecium	microbial growth, broth dilution	NCTC7171	–	MIC	> 128 µg/mL
CC(C)Oc1c(NC(=O)c2ccc(NC(=O)[C@H](CC(N)=O)NC(=O)c3ccc(NC(=O)c4ccc(C#N)s4)cc3)cc2)ccc(C(=O)Nc2ccc(C(=O)O)cc2)c1O	Citrobacter freundii	microbial growth	DSM30039	–	MIC	≤ 0.03 µg/mL
CC(=O)NCc1cccc(-n2c(/C=C/c3ccc(C#N)cc3)nc3ccccc3c2=O)c1	Enterococcus faecium	microbial growth, broth dilution	NCTC7171	–	MIC	> 128 µg/mL
CCCCCCCCCCCCCC(O)CC(O)CO (centres unmarked)	Candida albicans	microbial growth, broth dilution	ATCC90028	–	IC50	> 200 µg/mL
CS(=O)(=O)c1ccc(/C=C/c2nc3ccccc3c(=O)n2-c2cccc(C(=O)O)c2)cc1	Enterococcus faecium	microbial growth, broth dilution	NCTC7171	–	MIC	> 128 µg/mL
CC1=C(C(=O)Nc2ccc3[nH]ncc3c2)C(c2ccc3ccccc3c2)CC(=O)N1 (centres unmarked)	Trypanosoma brucei	parasite growth	–	–	EC50	3980 nM
C[C@@H]1[C@H](O)[C@@H](C)/C=C/C=C/C=C/C=C/C=C/C=C/C=C/[C@H](O[C@@H]2O[C@H](C)[C@@H](O)[C@H](N)[C@@H]2O)C[C@@H]2O[C@](O)(C[C@@H](O)C[C@@H](O)[C@H](O)CC[C@@H](O)C[C@@H](O)CC(=O)O[C@H]1C)C[C@H](O)[C@H]2C(=O)O	Candida albicans	microbial growth	ATCC90028	–	IC50	0.25 µg/mL
O=S(=O)(CCOCc1ccc(-c2ccc3ncnc(Nc4ccc(OCc5cccc(F)c5)c(Cl)c4)c3c2)o1)c1ccccc1	Trypanosoma brucei	parasite growth	–	–	EC50	1580 nM
Cc1ccc2c(-c3ccnc(Nc4ccccc4)n3)c(-c3ccc(F)cc3)nn2n1	Plasmodium berghei	parasite growth, luciferase	human	liver stage	IC50	5500 nM
C[C@@H]1[C@H](O)[C@@H](C)/C=C/C=C/C=C/C=C/C=C/C=C/C=C/[C@H](O[C@@H]2O[C@H](C)[C@@H](O)[C@H](N)[C@@H]2O)C[C@@H]2O[C@](O)(C[C@@H](O)C[C@@H](O)[C@H](O)CC[C@@H](O)C[C@@H](O)CC(=O)O[C@H]1C)C[C@H](O)[C@H]2C(=O)O	Candida albicans	microbial killing	ATCC90028	–	MFC	2.5 µg/mL (≈ 2.71 µM)
COc1ncccc1CNc1cccc(-n2c(/C=C/c3ccc(C#N)cc3)nc3ccccc3c2=O)c1	Enterococcus faecium	microbial growth, broth dilution	NCTC7171	–	MIC	> 128 µg/mL
CS(=O)(=O)CCNCc1ccc(-c2ccc3ncnc(Nc4ccc(OCc5cccc(C(F)(F)F)c5)cc4)c3c2)o1	Trypanosoma brucei	parasite growth	–	–	EC50	2000 nM
